Screening results from PubChem.
Most compounds without a hit are left out; they make up all but 3.7% or so of the library.
b-catenin transl: modulators of beta-catenin nuclear translocation, primary screen, imaging, HeLa cells, immunofluorescence, high-content. nuclear translocation activity, % at 5 µM. 0.3% of 190,000 active. AID 1665, 2009;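 active = nuclear translocation activity above 50% at 5 µM, with a well cell count of 50 or more; inconclusive = wells under 50 cells across six images, flagged as toxic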;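 note: per-cell ratio of nuclear to cytoplasmic median beta-catenin stain intensity; plate controls were DMSO negative control for no effect and GSK-3 inhibitor IX positive control for full effect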
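System: HeLa cells, endogenous beta-catenin; compound dosing: 5 µM primary single dose, 0.1% DMSO, 0.02–20 µM confirmation series; incubation: 24 h compound exposure at 37°C, 5% CO2; signal: beta-catenin immunofluorescence imaging with DAPI; evaluation: % activation, nuclear-to-cytoplasmic median beta-catenin signal ratio per cell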
Redox H2O2 prof: compounds producing H2O2 with reducing agent – biochemical, NIH compound library profiling, artefact control for MLSCN library redox annotation, primary screen | 0.03% of 200,000 active | DTT-dependent redox cycling H2O2, phenol red/HRP absorbance; 100% = 100 µM peroxide control, 0% = buffer | activation, % at 10 µM;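 active = activation of at least 50% relative to the plate's high and low controls in the primary single-dose screen; inactive = activation below 50%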;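 note: compound incubated with DTT at 0.8 mM final as the reducing agent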
KCC2 mod: KCC2 cotransporter modulators, thallium flux, primary screen, cell-based, HEK293 KCC2, FluoZin-2 fluorescence, MLSMR; B-score of Tl+ flux slope (higher = more flux/activation; lower = inhibition) at 10 µM; AID 1456, 2008; 2.2% of 190,000 active; KCC2 cells, thallium flux FluoZin-2 fluorescence; Solute carrier family 12 member 5 (Homo sapiens), Q9H2X9;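 active = thallium flux slope and its plate-corrected score both differing from the plate sample mean at a set confidence after two filtering rounds, in either direction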;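 note: slope of fluorescence scaled to starting intensity during 10 to 20 s after thallium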
MT stabilizer: microtubule stabilizers in HeLa cells, primary screen, imaging, high-content imaging. % tubulin-high responders, % at 10 µM. HeLa tubulin immunostaining HCS, 24 h; share of cells brighter than vehicle mean+2SD. AID 2205, 2009. 0.83% of 200,000 active;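 active = plate Z-score above 3 for both tubulin-high and condensed-nucleus cell shares, with cell loss under 80%, at 10 µM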;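 note: anti alpha tubulin signal scored within the nucleus-defined area of each cell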
ROMK mod: ROMK potassium channel modulators, primary screen, cell-based, thallium flux, MLSMR library | ATP-sensitive inward rectifier potassium channel 1 (Homo sapiens), P48048 | Tet-inducible ROMK, thallium flux fluorescence; actives lie on both sides | B-score at 10 µM | 2% of 130,000 active | AID 1918, 2009;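 active = signal ratio slope over the read window, or its plate-corrected B-score, at least 3 SD from the plate mean, either direction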;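 note: B-score of the F/F0 ratio slope over 7 to 12 s after thallium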
KCC2 sec1: KCC2 modulators in sodium-free buffer, confirmation, cell-based, HEK293 KCC2, thallium flux, secondary assay; FluoZin2 fluorescence; hits give high values; normalised thallium flux (F/F0 slope) at 10 µM; AID 1713, 2009; 15% of 3,700 active; shares compounds with KCC2 mod;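 active = thallium flux slope above the same plate's solvent-only control mean plus 3 SD; inconclusive = the two replicate wells disagree; inactive = no significant difference from solvent-only control wells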
KCC2 bumet counter: thallium flux persisting under bumetanide in KCC2 cells, confirmation, counter-screen for KCC2 modulator project, cell-based, HEK293 KCC2, FluoZin2, secondary assay 3. shares compounds with KCC2 mod. HEK293-KCC2 + bumetanide/ouabain; hits give high values. normalized thallium flux at 10 µM. 49% of 3,700 active. AID 1714, 2009;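 active = thallium entry rate above the same plate's blocked-transporter control wells by more than 3 SD; inconclusive = the two repeat wells disagree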;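 note: raw slope of fluorescence over initial fluorescence between 10 and 20 s after thallium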
KCC2 secondary2: KCC2 modulators without ouabain present, confirmation, cell-based, HEK293 KCC2, thallium flux, FluoZin2, secondary assay 2. normalized thallium flux at 10 µM. thallium flux FluoZin2 fluorescence; actives lie on both sides; F/F0 rise rate, 10–20 s post-thallium. shares compounds with KCC2 mod. AID 1715, 2009. 23% of 3,700 active;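 active = thallium flux slope more than 3 SD above or below the plate's solvent-only control mean, mostly below; inconclusive = the two repeat wells disagreed; inactive = no significant shift from solvent-only controls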;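 note: raw slope with 0.1% DMSO as baseline and bumetanide as block control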
HEK counter1: thallium flux modulation in parental HEK cells, confirmation, counter-screen for KCC2 modulator project, cell-based, counterscreen 1; shares compounds with KCC2 mod; HEK293 parental cells, thallium flux FluoZin2, ouabain; baseline-ratio fluorescence slope, 10–20 s after thallium; thallium flux rate (normalised fluorescence) at 10 µM; 46% of 3,700 active; AID 1716, 2009;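 active = thallium flux rate significantly above the same plate's solvent-only control wells, beyond their mean plus 3 SD; inconclusive = the two replicate wells gave conflicting results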
KCC2 ouabain: KCC2 inhibitors and activators, ouabain retest, confirmation, HEK-KCC2 cells; shares compounds with KCC2 mod; 48% of 3,700 active; raw Tl+ flux slope (below DMSO = inhibition, above = activation) at 10 µM; HEK293-KCC2, thallium flux FluoZin2 fluorescence; bidirectional: low = inhibitor, high = activator;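 active = thallium flux slope beyond 3 SD from same-plate DMSO control mean in most replicates, usually higher, sometimes lower; inconclusive = repeat tests gave conflicting results; inactive = no significant difference from controls in most replicates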;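 note: slope of initial-normalized fluorescence between seconds 10 and 20 after thallium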
HEK293 Tl flux2: native HEK Tl+ uptake effects, second counter-screen – HEK cells, counterscreen 2, counter-screen for KCC2 modulator project, confirmation; shares compounds with KCC2 mod; HEK293 parental, thallium flux FluoZin-2 fluorescence slope; thallium flux slope at 10 µM; 33% of 3,700 active;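 active = thallium flux slope above the same plate's solvent-control mean plus 3 SD in both duplicate wells; inconclusive = duplicate wells that disagreed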;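 note: run without ouabain in cells lacking the KCC2 cotransporter; slope of fluorescence scaled to its starting value between 10 and 20 s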
The depositor's hits bear a star; ? = inconclusive; . = not tested or not shown.

SMILES | b-catenin transl | Redox H2O2 prof | KCC2 mod | MT stabilizer | ROMK mod | KCC2 sec1 | KCC2 bumet counter | KCC2 secondary2 | HEK counter1 | KCC2 ouabain | HEK293 Tl flux2
COCCN1Cc2cccc(C(=O)N3CCN(c4cc(C)ccc4C)CC3)c2C1=O | . | -1.1 | -0.0242 | 5.8 | . | . | . | . | . | . | .
Cc1ccc(O)c(-n2nc3ccccc3n2)c1 | -0.8 | -0.2 | 0.00247 | 1.0 | 0.867 | . | . | . | . | . | .
CCNC(=S)N/N=C(\C)c1ccc2ccccc2c1 | -0.5 | 0.3 | 19.6* | 4.2 | -0.745 | 0.011 | 0.0335* | 0.0352 | ? | 0.0314* | 0.0132
Cc1cc(C)n(-c2ccc(C(=O)NC3CCCCC3)cc2)n1 | 3.8 | -0.3 | -1.6 | 3.0 | -1.14 | . | . | . | . | . | .
COc1ccc(OC)c(-n2c(SCC(=O)N3CCc4ccccc43)nc3c(c2=O)SCC3)c1 | -4.1 | 0.4 | -0.359 | 4.0 | . | . | . | . | . | . | .
CC(C1CC2CCC1C2)n1c(-c2cccs2)n[nH]c1=S (configuration not stated) | -0.6 | . | 72.1* | . | . | 0.0193 | 0.0823* | 0.0416* | 0.0342* | 0.0413* | 0.0318*
CCCn1c2c(c(O)c(C(=O)NC)c1=O)CCCC2 | -0.7 | 2.6 | . | 3.3 | . | . | . | . | . | . | .
CCCC1=NN2C(=N)/C(=C\c3cc(C)n(-c4cc(C)cc(C)c4)c3C)C(=O)N=C2S1 | -1.1 | 0.0 | 11.7* | 2.9 | 0.348 | 0.0102 | 0.0151* | 0.0338 | ? | 0.0252* | 0.0131
Cc1ccc(-n2cc(-c3ccc([N+](=O)[O-])cc3)[nH]c2=S)c(C)c1 | -0.7 | 1.1 | 25.7* | 7.7 | 0.907 | ? | 0.099* | 0.0771* | 0.0864* | 0.0805* | 0.0547*
O=[N+]([O-])c1ccccc1/C=C/C=N/n1c(-c2ccc(Cl)cc2)n[nH]c1=S | 0.0 | -6.4 | 3.62* | 2.2 | . | 0.00749 | 0.00917* | 0.0333 | 0.0103* | ? | 0.0123*
CC(=O)Nc1sc2c(c1C#N)CCCCC2 | -3.1 | 0.0 | 6.06* | 2.4 | . | 0.00962 | 0.00731 | 0.0299 | 0.00758 | 0.066 | ?
CCn1cc(CNC(=O)c2cc(-c3cc(OC)ccc3OC)nc3ccccc23)c(C)n1 | 4.4 | -0.2 | -0.0197 | 2.4 | -0.178 | . | . | . | . | . | .
COc1ccc(/C=N/NC(=O)CCSc2nc3ccccc3s2)cc1OC | 2.1 | 0.0 | -1.23 | 2.0 | -0.887 | . | . | . | . | . | .
O=C(CCCSc1nc2sc3c(c2c(=O)[nH]1)CCC3)NCCO | -0.6 | 2.3 | -4.18* | 1.3 | . | 0.0146 | 0.00471 | 0.0282 | 0.00726 | 0.0165 | 0.00977
O=C(O)/C=C/C(=O)Nc1ccc(Cc2ccc(NC(=O)/C=C/C(=O)O)cc2)cc1 | -1.3 | . | 0.261 | . | 0.442 | . | . | . | . | . | .
O=C(N/N=C/c1cccs1)C1CC(=O)N(c2ccccc2)C1 (configuration not stated) | 7.6 | 0.3 | 0.0743 | 1.3 | 0.151 | . | . | . | . | . | .
CC(C)NC(=O)NC(=O)COC(=O)c1cc[n+]([O-])cc1 | 1.4 | 0.1 | 1.17 | 5.8 | -0.122 | . | . | . | . | . | .
Cn1cccc1C(=O)NC(=O)COC(=O)CNC(=O)CNC(=O)c1ccc(Cl)cc1Cl | 0.0 | -0.2 | 1.31 | 4.9 | 0.914 | . | . | . | . | . | .
COc1ccccc1C(=O)NC1CCN(C(=S)NCCc2ccccc2)CC1 | -2.9 | -0.8 | -3.08* | 2.5 | -1.59 | 0.00705 | 0.00453 | 0.0249* | 0.00782 | ? | 0.0107
COc1ccccc1-c1csc(Cc2nnc3n2CCCCC3)n1 | -1.6 | -4.8 | -1.39 | 2.4 | . | . | . | . | . | . | .
O=C(Nc1nc2c(s1)CN(Cc1ccccc1)CC2)C1CCCC1 | . | -1.1 | -3.04* | 2.4 | -0.209 | 0.00817 | 0.00592 | 0.0331 | 0.00747 | ? | 0.0115
CC(C)(C)C(=O)/C=c1\[nH]c(=O)/c(=C\c2ccc(C#N)cc2)s1 | 4.7 | 0.3 | 30.2* | 2.7 | . | 0.0186* | 0.05* | 0.0372 | ? | 0.0477* | ?
COc1ccc(-c2oc3ccccc3c(=O)c2OC(C)=O)cc1 | -4.5 | -1.9 | 54.9* | 6.7 | 0.429 | 0.0224* | 0.0904* | 0.0412 | ? | 0.0706* | ?
COCC(O)CSc1nc(C)[nH]c1[N+](=O)[O-] (configuration not stated) | . | 0.3 | -5.24* | 1.6 | -0.127 | 0.0158 | 0.00421 | 0.0284 | 0.00722 | 0.0157 | 0.00973
COc1cc(-c2nc(CN3CCN(c4ncccn4)CC3)c(C)o2)ccc1F | -0.1 | 0.1 | -3.04* | 2.5 | -0.913 | 0.00592 | 0.0043 | 0.0316 | ? | 0.0206 | ?
SMILES | b-catenin transl | Redox H2O2 prof | KCC2 mod | MT stabilizer | ROMK mod | KCC2 sec1 | KCC2 bumet counter | KCC2 secondary2 | HEK counter1 | KCC2 ouabain | HEK293 Tl flux2
Cc1ccccc1-n1c(=S)[nH]c2nc3c(cc2c1=O)CCCC3 | 0.1 | 0.0 | 25* | 1.9 | 0.508 | 0.0255* | 0.0689* | 0.0454* | 0.0462* | 0.0434* | 0.035*
Cc1cccc(C(=O)NCCN2CCOCC2)c1[N+](=O)[O-] | 3.6 | -0.1 | 1.27 | 2.1 | -0.0628 | . | . | . | . | . | .
Cc1ccc(S(=O)(=O)N2CCCC2C(=O)Nc2nc3c(s2)CCCC3)cc1 (configuration not stated) | -0.3 | 0.1 | -3.17* | 2.8 | . | 0.00781 | 0.00533 | 0.0347 | 0.00677 | 0.0161* | 0.0108
O=C(O)CC/C(=C\c1ccc(Cl)c([N+](=O)[O-])c1)c1nc2ccccc2s1 | -0.1 | 2.7 | -7.12* | 1.5 | -1.85 | 0.00719 | 0.0072 | ? | 0.00578* | ? | 0.00896
CCn1nnc(NC(=O)c2ccc(C(C)(C)C)cc2)n1 | -3.6 | -3.1 | 0.369 | 3.2 | . | . | . | . | . | . | .
O=C(CCn1c(=O)oc2ccccc21)NCCN1CCc2ccccc2C1 | . | 2.4 | -0.417 | 2.2 | . | . | . | . | . | . | .
[O-][n+]1onc2c1CCC(=N/O)/C2=N\Nc1ccccc1 | -2.7 | . | 0.0371 | . | . | . | . | . | . | . | .
